Assay results taken from publication PMC2193521 (The Journal of Experimental Medicine, 2001).
Entries after “also recorded” stand apart in the source; their conditions may differ.

Tests used:
m6 TCR [1] = assay: SPR of TCR binding to immobilized null MCMV/L^d/Ig; set-up: species or system mouse; details: PBS, 25°C
How it was run: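 MCMV-loaded Ld/IgG1 fusion (peptide at 100-fold molar excess, pH 6.5, 37°C 1.5 h; refolded pH 7.4, 4°C 24 h; G-200 repurified) was captured on a CM5 chip coated with rabbit anti-mouse IgG. Drosophila-expressed His6 soluble m6 TCR, Ni-NTA and gel-filtration purified, was injected at several concentrations at 30 μl/min. Responses were blank-surface subtracted; regeneration used 10 mM glycine, pH 1.5.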

m6 TCR [2] = assay type: binding, mouse; details: calculated from the flow cytometry kd, room temperature
How it was run: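 T2-Ld cells (human lymphoblastoid line expressing Ld, ~3 × 10^6/ml) were loaded with peptide (~1–10 μM final) for 2 h at 37°C. They were stained for 30 min with full-length m6 TCR Drosophila supernatant, washed, and held at room temperature in PBS/1% BSA with F23.2 IgG (~300 μg/ml) as competitor. At timed points, ice-cold washes were done and residual TCR was detected by F23.1-biotin/SAv:PE flow cytometry. n = 2–3.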

Substance | TCR binding to peptide/L^d/Ig immobilized on the chip (m6 TCR [1]) | t1/2 of m6 TCR on cell-bound peptide/L^d (m6 TCR [2])
YPHFMPTNL [MCMV] | not observed; also recorded: undetectable | 
QL9-M5: QL9 variant containing a position five (Phe) substitution (QLSPMPFDL) |  | 140 s
QL9-Y5: QL9 variant with a Tyr substitution for the Phe at position 5 (QLSPYPFDL) |  | 1,180 s
